# pEC50, pIC50: −log10 of the molar value.
# System: ATH-8 cell line
# Assay: Required dose to reduce viability of normal uninfected ATH8 cells.
# Type: functional
# Settings: Homo sapiens, read-out: ID50 (the source's name)
row,Structure (SMILES),pIC50
1,Cc1cn([C@H]2C[C@H](I)[C@@H](CO)O2)c(=O)[nH]c1=O,< 3.30
2,CCc1cn([C@H]2C[C@H](N=[N+]=[N-])[C@@H](CO)O2)c(=O)[nH]c1=O,< 4.00
3,CCc1cn(C2CC(F)C(CO)O2)c(=O)[nH]c1=O (stereo not given),< 3.30
4,Cc1cn([C@H]2C[C@@H](OS(C)(=O)=O)[C@@H](CO)O2)c(=O)[nH]c1=O,< 4.00
5,Cc1cn([C@H]2C[C@H](OS(C)(=O)=O)[C@@H](CO)O2)c(=O)[nH]c1=O,< 4.00
6,Nc1ccn([C@H]2C=C[C@@H](CO)O2)c(=O)n1,4.52

# System: MT4
# Assay: Toxicity was determined by evaluation of cluster morphology and reclustering properties in mock infected MT-4 cells at 125 uM concentration; Range is 10-40
# Type: cell-based
# Settings: human, mt4, 125 µM
# In short: (§1)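 Mock-infected MT4 cells were seeded at 2.5×10^5 cells/mL with compound at 125–0.00032 µM and cultured 5 days at 37 °C. Cluster morphology was scored microscopically, then cells were dispersed by pipetting and reclustering read after 4 h. Scoring: ++ >90%, + 10–40%, − <10% toxicity.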
row,Structure (SMILES),Toxicity
1,Cc1cn([C@H]2C[C@@H](OS(C)(=O)=O)[C@@H](CO)O2)c(=O)[nH]c1=O,10%

# System: MT4
# Assay: Toxicity was determined by evaluation of cluster morphology and reclustering properties in mock infected MT-4 cells at 0.2 uM concentration
# Type: cell-based
# Settings: human, mt4, 0.2 µM
row,Structure (SMILES),Toxicity
1,Cc1cn([C@H]2C[C@H](I)[C@@H](CO)O2)c(=O)[nH]c1=O,< 10%
2,CCc1cn([C@H]2C[C@H](N=[N+]=[N-])[C@@H](CO)O2)c(=O)[nH]c1=O,< 10%
3,CCc1cn(C2CC(F)C(CO)O2)c(=O)[nH]c1=O (stereo not given),< 10%
4,Cc1cn([C@H]2C[C@@H](OS(C)(=O)=O)[C@@H](CO)O2)c(=O)[nH]c1=O,< 10%
5,Cc1cn([C@H]2C[C@H](OS(C)(=O)=O)[C@@H](CO)O2)c(=O)[nH]c1=O,< 10%
6,Nc1ccn([C@H]2C=C[C@@H](CO)O2)c(=O)n1,< 10%

# System: ATH-8 cell line
# Assay: Protection of ATH8 cells against the cytopathic effect of HIV.
# Type: functional
# Settings: Homo sapiens, read-out: ED50 (the source's name)
row,Structure (SMILES),pEC50
1,CCc1cn([C@H]2C[C@H](N=[N+]=[N-])[C@@H](CO)O2)c(=O)[nH]c1=O,< 4.00
2,Cc1cn([C@H]2C[C@@H](OS(C)(=O)=O)[C@@H](CO)O2)c(=O)[nH]c1=O,< 4.00
3,Cc1cn([C@H]2C[C@H](OS(C)(=O)=O)[C@@H](CO)O2)c(=O)[nH]c1=O,< 4.00

# Now from value to compound:
row,pEC50,Structure (SMILES)
1,< 3.30,Cc1cn([C@H]2C[C@H](I)[C@@H](CO)O2)c(=O)[nH]c1=O
2,< 3.30,CCc1cn(C2CC(F)C(CO)O2)c(=O)[nH]c1=O (stereo not given)
3,6.52,Nc1ccn([C@H]2C=C[C@@H](CO)O2)c(=O)n1

# System: MT4
# Assay: Protection was determined by evaluation of cluster morphology and reclustering properties in […] MT-4 cells at 0.2 uM concentration
# Type: functional, Homo sapiens
# Settings: not given
row,Structure (SMILES),Protection
1,Cc1cn([C@H]2C[C@H](I)[C@@H](CO)O2)c(=O)[nH]c1=O,<10%
2,CCc1cn([C@H]2C[C@H](N=[N+]=[N-])[C@@H](CO)O2)c(=O)[nH]c1=O,<10%
3,CCc1cn(C2CC(F)C(CO)O2)c(=O)[nH]c1=O (stereo not given),<10%
4,Cc1cn([C@H]2C[C@@H](OS(C)(=O)=O)[C@@H](CO)O2)c(=O)[nH]c1=O,<10%
5,Cc1cn([C@H]2C[C@H](OS(C)(=O)=O)[C@@H](CO)O2)c(=O)[nH]c1=O,<10%

# System: MT4
# Assay: Protection was determined by evaluation of cluster morphology and reclustering properties in […] MT-4 cells at 0.00032 uM concentration
# Type: functional, Homo sapiens
# Settings: not given
# In short: (§2)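 MT4 cells infected with HIV (300 CCID50/well) were seeded at 2.5×10^5 cells/mL with compound at 125, 5, 0.2, 0.008 or 0.00032 µM and kept 5 days at 37 °C. Clusters were scored microscopically, dispersed by pipetting, and reclustering assessed after 4 h at 37 °C. Scoring: +++ >90% protection.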
row,Structure (SMILES),Protection
1,CCc1cn([C@H]2C[C@H](N=[N+]=[N-])[C@@H](CO)O2)c(=O)[nH]c1=O,<10%

# System: MT4
# Assay: Toxicity was determined by evaluation of cluster morphology and reclustering properties in mock infected MT-4 cells at 125 uM concentration
# Type: cell-based
# Settings: human, mt4, 125 µM
row,Structure (SMILES),Toxicity
1,Cc1cn([C@H]2C[C@H](I)[C@@H](CO)O2)c(=O)[nH]c1=O,> 90%
2,CCc1cn([C@H]2C[C@H](N=[N+]=[N-])[C@@H](CO)O2)c(=O)[nH]c1=O,> 90%
3,CCc1cn(C2CC(F)C(CO)O2)c(=O)[nH]c1=O (stereo not given),< 10%
4,Cc1cn([C@H]2C[C@H](OS(C)(=O)=O)[C@@H](CO)O2)c(=O)[nH]c1=O,< 10%
5,Nc1ccn([C@H]2C=C[C@@H](CO)O2)c(=O)n1,> 90%

# System: not listed separately
# Assay: Therapeutic index (Ratio = ID50/ED50).
# Settings: not given
row,Structure (SMILES),selectivity ratio
1,Nc1ccn([C@H]2C=C[C@@H](CO)O2)c(=O)n1,100

# System: MT4
# Assay: Protection was determined by evaluation of cluster morphology and reclustering properties in […] MT-4 cells at 0.2 uM concentration; Range is 40-60
# Type: functional, Homo sapiens
# Settings: not given
# In short: as §2
row,Structure (SMILES),Protection
1,Nc1ccn([C@H]2C=C[C@@H](CO)O2)c(=O)n1,40%

# System: MT4
# Assay: Protection was determined by evaluation of cluster morphology and reclustering properties in […] MT-4 cells at 5 uM concentration; Range is 10-40
# Type: functional, Homo sapiens
# Settings: not given
# In short: as §2
row,Structure (SMILES),Protection
1,CCc1cn([C@H]2C[C@H](N=[N+]=[N-])[C@@H](CO)O2)c(=O)[nH]c1=O,10%
2,Cc1cn([C@H]2C[C@H](OS(C)(=O)=O)[C@@H](CO)O2)c(=O)[nH]c1=O,10%

# System: MT4
# Assay: Protection was determined by evaluation of cluster morphology and reclustering properties in mock infected MT-4 cells at 125 uM concentration
# Type: functional, Homo sapiens
# Settings: in the assay text read “HIV infected” for “mock infected”
# In short: as §2
row,Structure (SMILES),Protection
1,Cc1cn([C@H]2C[C@@H](OS(C)(=O)=O)[C@@H](CO)O2)c(=O)[nH]c1=O,>90%
2,Cc1cn([C@H]2C[C@H](OS(C)(=O)=O)[C@@H](CO)O2)c(=O)[nH]c1=O,>90%

# System: MT4
# Assay: Protection was determined by evaluation of cluster morphology and reclustering properties in […] at 0.008 uM concentration.
# Type: functional, Homo sapiens
# Settings: not given
row,Structure (SMILES),Protection
1,Cc1cn([C@H]2C[C@H](I)[C@@H](CO)O2)c(=O)[nH]c1=O,<10%
2,CCc1cn([C@H]2C[C@H](N=[N+]=[N-])[C@@H](CO)O2)c(=O)[nH]c1=O,<10%
3,Nc1ccn([C@H]2C=C[C@@H](CO)O2)c(=O)n1,<10%

# System: MT4
# Assay: Protection was determined by evaluation of cluster morphology and reclustering properties in mock infected MT-4 cells at 125 uM concentration; Range is 10-40
# Type: functional, Homo sapiens
# Settings: in the assay text read “HIV infected” for “mock infected”
# In short: as §2
row,Structure (SMILES),Protection
1,CCc1cn(C2CC(F)C(CO)O2)c(=O)[nH]c1=O (stereo not given),10%

# System: MT4
# Assay: Toxicity was determined by evaluation of cluster morphology and reclustering properties in mock infected MT-4 cells at 5 uM concentration
# Type: cell-based
# Settings: human, mt4, 5 µM
# In short: as §1
row,Structure (SMILES),Toxicity
1,Cc1cn([C@H]2C[C@H](I)[C@@H](CO)O2)c(=O)[nH]c1=O,< 10%
2,CCc1cn([C@H]2C[C@H](N=[N+]=[N-])[C@@H](CO)O2)c(=O)[nH]c1=O,< 10%
3,CCc1cn(C2CC(F)C(CO)O2)c(=O)[nH]c1=O (stereo not given),< 10%
4,Cc1cn([C@H]2C[C@@H](OS(C)(=O)=O)[C@@H](CO)O2)c(=O)[nH]c1=O,< 10%
5,Cc1cn([C@H]2C[C@H](OS(C)(=O)=O)[C@@H](CO)O2)c(=O)[nH]c1=O,< 10%
6,Nc1ccn([C@H]2C=C[C@@H](CO)O2)c(=O)n1,< 10%

# System: MT4
# Assay: Protection was determined by evaluation of cluster morphology and reclustering properties in […] MT-4 cells at 5 uM concentration.
# Type: functional, Homo sapiens
# Settings: not given
# In short: as §2
row,Structure (SMILES),Protection
1,Cc1cn([C@H]2C[C@H](I)[C@@H](CO)O2)c(=O)[nH]c1=O,<10%
2,CCc1cn(C2CC(F)C(CO)O2)c(=O)[nH]c1=O (stereo not given),<10%
3,Cc1cn([C@H]2C[C@@H](OS(C)(=O)=O)[C@@H](CO)O2)c(=O)[nH]c1=O,<10%
4,Nc1ccn([C@H]2C=C[C@@H](CO)O2)c(=O)n1,>90%

# From ChEMBL document CHEMBL1123791, “3'-substituted 2',3'-dideoxynucleoside analogues as potential anti-HIV (HTLV-III/LAV) agents” (J Med Chem, 1987)
